Screening data from PubChem BioAssay.
TRPC4 inh: TRPC4 (mouse) channel inhibition; Q9QUQ5; HEK293 TRPC4beta/mu-opioid, DAMGO-evoked Fluo4 calcium flux; hits give low values; B-score at 10 µM; 300,000 tested, 0.39% active; AID 2247;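 active means B-score over 3 SD under the library average, no early fluorescence shift, positive overall ratio signal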
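material = TRPC4beta/mu-opioid receptor HEK293 cell line | probe or stimulus = sequential submaximal and maximal DAMGO stimulation | compound dosing = one concentration per compound | measured by = Fluo4 Ca2+ flux fluorescence | evaluation = integrated fluorescence ratio relative to baseline, converted to per-well B score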
TRPC6 inh: blocks the mouse TRPC6 cation channel; HEK293-TRPC6, membrane potential dye, ACh-evoked depolarization; hits give low values; B-score at 10 µM; 310,000 tested, 1.1% active; AID 2553;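 active means B-score under library mean minus 3 SD, initial fluorescence not abnormally high, positive integrated signal ratio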;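 further: B-score derived from integrated fluorescence ratio over the kinetic read; more negative B-score means stronger inhibition of depolarization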
Target sequence (Q61143 whole entry, looked up): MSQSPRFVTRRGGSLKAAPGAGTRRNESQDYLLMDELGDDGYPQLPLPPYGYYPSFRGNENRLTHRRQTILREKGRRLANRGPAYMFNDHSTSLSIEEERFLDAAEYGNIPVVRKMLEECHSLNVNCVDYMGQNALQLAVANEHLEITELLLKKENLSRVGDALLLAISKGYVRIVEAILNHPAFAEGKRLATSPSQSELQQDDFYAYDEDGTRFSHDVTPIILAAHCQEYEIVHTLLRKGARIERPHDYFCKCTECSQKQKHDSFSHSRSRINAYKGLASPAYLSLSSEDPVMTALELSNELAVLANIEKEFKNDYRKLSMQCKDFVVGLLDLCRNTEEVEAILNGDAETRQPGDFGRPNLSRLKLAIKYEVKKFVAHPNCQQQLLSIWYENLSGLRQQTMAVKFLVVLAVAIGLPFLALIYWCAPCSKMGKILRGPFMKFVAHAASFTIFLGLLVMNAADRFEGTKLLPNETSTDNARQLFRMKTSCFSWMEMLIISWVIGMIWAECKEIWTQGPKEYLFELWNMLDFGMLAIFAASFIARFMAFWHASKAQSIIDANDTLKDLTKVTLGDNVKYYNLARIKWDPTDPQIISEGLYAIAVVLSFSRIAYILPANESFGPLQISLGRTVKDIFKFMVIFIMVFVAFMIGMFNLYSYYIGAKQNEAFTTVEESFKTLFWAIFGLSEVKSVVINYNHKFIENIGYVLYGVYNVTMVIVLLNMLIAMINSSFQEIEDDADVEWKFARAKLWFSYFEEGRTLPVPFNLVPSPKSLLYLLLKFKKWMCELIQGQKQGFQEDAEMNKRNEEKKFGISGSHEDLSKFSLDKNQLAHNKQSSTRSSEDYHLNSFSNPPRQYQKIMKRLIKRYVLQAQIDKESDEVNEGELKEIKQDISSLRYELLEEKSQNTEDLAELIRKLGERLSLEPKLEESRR
TRPC4 potent: allosterically enhances the mouse TRPC4 cation channel | AID 2227 | HEK293 TRPC4beta/mu-opioid, DAMGO EC20, Fluo-4 Ca2+ flux; hits give high values | B-score at 10 µM | 310,000 tested, 0.42% active;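 active means B-score of calcium response area above 5 SD of library B-scores, with initial fluorescence ratio within 5 SD of library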;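 further: B-score of integrated fluorescence ratio over time as area under calcium response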
TRPC4 act: opens the mouse TRPC4 cation channel. 310,000 tested, 0.49% active. HEK293 TRPC4beta/mu-opioid, Fluo4 calcium fluorescence; hits give high values. B-score at 10 µM. AID 2237;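 active means B-score above 5 SD of library B-scores, and initial fluorescence ratio not above library mean plus 5 SD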;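 further: positive B-score marks a calcium rise read as TRPC4 activation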
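Material: HEK293 stable line with TRPC4beta plus mu-opioid receptor; technique: Fluo4 calcium-sensitive dye fluorescence, kinetic, 1 Hz baseline; timing: Fluo4 dye loading 45 min at room temperature, 110 s recording; controls: assay buffer as low control, maximal DAMGO as high control; read-out: integrated baseline-normalised fluorescence ratio, converted to per-well B score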
TRPC6 act: mouse TRPC6 channel activation | HEK293-TRPC6 membrane potential dye fluorescence; hits give high values | Q61143 | 310,000 tested, 0.13% active | AID 2550 | B-score at 10 µM;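 active means B-score of the integrated fluorescence ratio above library mean plus 3 SD, and starting fluorescence ratio within library mean plus 5 SD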;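 further: higher score means more depolarization so channel activation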
Pemphigus Ab inh: inhibitors of pemphigus antibody binding to human desmoglein-3; P32926; DSG3-coupled beads, scFv-anti-DSG3-GFP binding, flow cytometry; hits give low values; binding (percent of control), % at 10 µM; 310,000 tested, 0.48% active;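 active means binding more than 3 SD below its plate's average and above zero; inconclusive means below that plate limit but binding exactly zero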;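 further: hits lower antibody fragment binding to DSG3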
TRPC4 sel inh 2: second selectivity test of TRPC6 inhibitors: effect on mouse TRPC4; shares compounds with TRPC6 inh; HEK293 TRPC4/MOR, membrane potential dye fluorescence; channel activated by saturating DAMGO dose; inhibition, % at 10 µM; 920 tested, 42% active;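 active means compounds whose fluorescence signal differed from control wells by over 3 SD, either direction, in both duplicate plates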
TRPC4 spec: mouse TRPC4 off-target activity of TRPC6 inhibitors; shares compounds with TRPC6 inh; HEK293 TRPC4/mu-opioid, membrane potential fluorescence; activity change, negative = inhibition, % at 10 µM; 920 tested, 61% active; AID 2777;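 active means rise or fall in signal beyond 3 SD of buffer-only wells in both replicate plates, either sign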;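 further: integrated kinetic ratio of fluorescence range over baseline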
HEK293 MPD ctr 2-1: parental HEK293 nonspecific activity of TRPC6 inhibitors, second screen; 920 tested, 31% active; parental HEK293 membrane potential dye fluorescence; maximal acetylcholine challenge after compound addition; shares compounds with TRPC6 inh; signal change vs control, % at 10 µM; AID 2779;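 active means membrane potential signal moving either way by over 3 SD of the maximum-effect control, in both duplicate plates, meaning non-specific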
HEK293 MPD ctr-1: parental HEK293 nonspecific activity of TRPC6 inhibitors. shares compounds with TRPC6 inh. parental HEK293 membrane potential dye fluorescence. membrane potential signal change, % at 10 µM. 920 tested, 60% active;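 active means membrane potential signal shifting up or down by more than 3 SD of buffer-only wells, on both duplicate plates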
HEK293 MPD ctr-2: counter-screen for TRPC6 modulators: effect in parental HEK293 cells; shares compounds with TRPC6 inh; membrane potential dye fluorescence; membrane potential signal change, % at 10 µM; 2,400 tested, 51% active; AID 488924;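 active means membrane potential signal moves up or down beyond 5 SD from buffer-only wells, on both duplicate plates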
HEK293 MPD ctr 2-2: second check of TRPC6 modulator effects in parental HEK293 cells. shares compounds with TRPC6 inh. membrane potential dye fluorescence; after compound, maximal acetylcholine stimulation. inhibition, % at 10 µM. 2,400 tested, 14% active;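 active means membrane potential signal drops by more than 5 SD from the mean control signal, in both duplicate plates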;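 further: plate controls were acetylcholine ECmax control wells for no effect and buffer only wells for full effect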
TRPC4/MOR mod: selectivity of TRPC6 modulators against mouse TRPC4; shares compounds with TRPC6 inh; HEK293 TRPC4/mu-opioid, membrane potential fluorescence; percent change from control (negative = decrease, positive = increase), % at 10 µM; 2,400 tested, 69% active;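 active means membrane potential signal moved up or down beyond 5 SD of buffer control wells, in both duplicate plates, actives on both sides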;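 further: plate controls were assay buffer wells for no effect and DAMGO maximal-effect wells for full effect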
TRPC4/MOR inh 2: second check of whether TRPC6 modulators also affect mouse TRPC4; shares compounds with TRPC6 inh; HEK293 TRPC4/mu-opioid, membrane potential dye fluorescence; stimulated with maximal-effect DAMGO; inhibition, % at 10 µM; 2,400 tested, 55% active; AID 488928;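 active means drop in membrane potential signal beyond 5 SD of the control wells in both duplicate plates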;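 further: TRPC4 counter screen for TRPC6 hits run under conditions tuned for TRPC6 not TRPC4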
TRPC6 block conf: confirmation of mouse TRPC6 inhibitors | shares compounds with TRPC6 inh | inhibition, % at 10 µM | HEK293-TRPC6, membrane potential dye, ACh-evoked depolarization | 3,300 tested, 43% active;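 active means fluorescence ratio falls more than 5 SD below the full-stimulation control mean, in both duplicate runs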;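 further: integrated fluorescence ratio of peak minus minimum over baseline after agonist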
TRPC6 act confirm: confirmation of mouse TRPC6 activators; shares compounds with TRPC6 inh; HEK293-TRPC6 membrane potential dye fluorescence, FDSS; activation, % at 10 µM; 2,800 tested, 11% active;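 active means ratio signal rise beyond 5 SD above unstimulated control wells' mean, seen in both duplicate runs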;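 further: plate controls were buffer EC0 wells for no effect and acetylcholine ECmax response for full effect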
* marks the source's active call; other numbers are inactive results; i = inactive; u = inconclusive; x = no result given; + = active, no number. This is a sample that favours compounds with a hit; in the whole collection about 2.5% have one here.

SMILES	TRPC4 inh	TRPC6 inh	TRPC4 potent	TRPC4 act	TRPC6 act	Pemphigus Ab inh	HEK293 MPD ctr-2	HEK293 MPD ctr 2-2	TRPC4/MOR mod	TRPC4/MOR inh 2	TRPC6 block conf	TRPC6 act confirm	others
O=C(C1CCN(CCCc2ccccc2)CC1)N(CCc1ccccc1)Cc1ccccc1	i	-5.5*	i	i	i	105	110%*	i	i	86%*	68%*	x
CCOc1cc(/C=C2\N=C(SC)SC2=O)cc([N+](=O)[O-])c1OC(C)=O	i	-5.1*	i	i	i	99	i	i	i	39%*	i	i
CC(NC(=O)Nc1nnc(C(F)(F)F)s1)(C(F)(F)F)C(F)(F)F	i	-7.3*	i	i	i	98	x	x	x	x	87%*	x	TRPC4 sel inh 2=57%*;TRPC4 spec=51%*;HEK293 MPD ctr 2-1=i;HEK293 MPD ctr-1=30%*
COC(=O)C(C)Oc1ccc(Oc2nc(Cl)ccc2Cl)cc1 (configuration not stated)	i	i	i	i	i	105	x	x	x	x	x	x
CCN1C(=S)SC(=O)C1=C1C=C(C)N(CCO)C(C)=C1	i	i	i	47*	40*	100	812%*	159%*	134%*	i	x	458%*
CS(=O)(=O)c1cccc(-c2nnc(NC(=O)CCS(=O)(=O)c3ccccc3)o2)c1	i	i	i	i	i	93	x	x	x	x	x	x
OC(C#CCN1CCCC1)(c1ccccc1)c1cccc(F)c1 (configuration not stated)	i	-5.5*	i	i	i	99	i	123%*	14%*	32%*	96%*	x
O=C(CSc1nc(-c2ccccc2Cl)ns1)NCc1ccco1	i	i	i	i	i	x	x	x	x	x	x	x
O=C(N/N=C/c1sc2ccccc2c1O)c1cccc2ccccc12	i	i	i	45*	22*	99	834%*	+	121%*	42%*	x	251%*
COc1ccc(OC)c2sc(N(CCN(C)C)C(=O)c3cc(Cl)sc3Cl)nc12	i	-5.5*	i	102*	i	102	i	i	-42%*	80%*	i	i
CCC(C)NC(=O)CCC(=O)Nc1ccc2nc(N3CCOCC3)cc(C)c2c1 (configuration not stated)	i	-5.5*	i	i	i	102	-260%*	i	-44%*	38%*	40%*	i
CCc1ccc([C@@H]2C[C@H]3[C@@H](CN2S(=O)(=O)c2ccc(C)cc2)C(=O)C[C@@H](c2ccc(C)cc2)N3S(=O)(=O)c2ccc(C)cc2)cc1	x	x	x	x	x	96	x	x	x	x	x	x
O=C1Nc2ccc(F)cc2C12OCCO2	i	i	i	i	i	88	x	x	x	x	x	x
CCOC(=O)N1CCC(N2CCN(C3CCCC3)C(CCO)C2)CC1 (configuration not stated)	i	-8.2*	i	i	i	93	x	x	x	x	i	i	TRPC4 sel inh 2=i;TRPC4 spec=i;HEK293 MPD ctr 2-1=i;HEK293 MPD ctr-1=i
Cc1ccc(C(=O)C[n+]2cc(-c3ccc(C)cc3)n3c2CCCCC3)cc1	i	-5.4*	i	i	12*	102	265%*	i	48%*	42%*	51%*	90%*
COc1ccc(-c2nc(C(=O)NCCCN3CCOCC3)cc3c2[nH]c2ccccc23)cc1OC	i	-5.6*	i	i	i	105	i	i	-18%*	67%*	46%*	i
COC(=O)c1ccsc1NC(=O)CN1CCN(Cc2ccc3c(c2)OCO3)CC1	i	-6.7*	i	i	i	106	x	x	x	x	i	x	TRPC4 sel inh 2=i;TRPC4 spec=19%*;HEK293 MPD ctr 2-1=389%*;HEK293 MPD ctr-1=16%*
N#Cc1ccccc1S(=O)(=O)N1CCN(CC(O)COc2ccccc2F)CC1 (configuration not stated)	i	i	i	i	i	99	x	x	x	x	x	x
Cc1ccc(-n2cccn2)c(CN2CCCC(C(=O)c3ccc4c(c3)OCO4)C2)c1 (configuration not stated)	-8*	-6.8*	i	i	i	109	190%*	i	14%*	83%*	53%*	x
O=C(/C=C\c1ccccc1OC(=O)c1ccccc1F)c1cc2ccccc2o1	i	-7.1*	i	i	i	89	x	x	x	x	i	i	TRPC4 sel inh 2=i;TRPC4 spec=i;HEK293 MPD ctr 2-1=i;HEK293 MPD ctr-1=i
CCN(c1ccccc1)S(=O)(=O)c1ccc(Cl)c(C(=O)NC2CCN(Cc3ccccc3)CC2)c1	x	x	x	x	x	111	x	x	x	x	x	x
COC(=O)Cc1c[nH]c2cccc(OCC(O)CN(Cc3ccccc3)C(C)C)c12 (configuration not stated)	i	-7.2*	i	i	i	101	x	x	x	x	i	i	TRPC4 sel inh 2=72%*;TRPC4 spec=0.3%*;HEK293 MPD ctr 2-1=i;HEK293 MPD ctr-1=i
COc1ccc(NC(=O)c2ccc(-c3ccc(OC)cc3)s2)cc1	i	i	i	i	i	55*	x	x	x	x	x	x
CCCN(CCC)CCCNC(=S)Nc1ccc2nc(N3CCCC3)cc(C)c2c1	i	-8*	i	i	i	84	x	x	x	x	i	i	TRPC4 sel inh 2=i;TRPC4 spec=-15%*;HEK293 MPD ctr 2-1=19%*;HEK293 MPD ctr-1=-166%*
CCOc1cc(/C=C/C(=O)N(CC)CC(=O)NCc2cccs2)cc(Cl)c1OC	i	i	i	i	i	127	x	x	x	x	x	x
